MIC data for ten molecules are collected here from ChEMBL document CHEMBL1149844, “Antibacterial C-geranylflavonoids from Paulownia tomentosa Fruits” (2008).

In brackets after ≈: the same amount, converted by molar mass.

One experiment concerns Bacillus cereus. In words: Antibacterial activity against Bacillus cereus ATCC 11778 after 24 hrs by broth microdilution method. The class given is functional. The conditions noted are these: ATCC 11778, 24 h. In outline: (§1)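 Bacteria grown and tested in Mueller-Hinton broth. Seven 2-fold dilutions spanning 32 to 0.5 µg mL-1, each well inoculated with bacterial suspension at 10^7 CFU mL-1, incubated 37 °C for 24 h. Turbidity read at 600 nm. MIC is the lowest concentration giving 80% growth reduction versus the compound-free growth control. DMSO (5% v/v) in TBS as negative control, triplicates.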
On the technique in general: Dilution methods test growth across graded concentrations, often in twofold steps.

The next experiment deals with Bacillus subtilis. In words: Antibacterial activity against Bacillus subtilis ATCC 6633 after 24 hrs by broth microdilution method. The class given is functional. The conditions noted are these: ATCC 6633, 24 h. In outline: as §1
A further experiment has as its system Enterococcus faecalis. In words: Antibacterial activity against Enterococcus faecalis ATCC 29212 after 24 hrs by broth microdilution method. The class given is functional. As to conditions: ATCC 29212, 24 h. In outline: as §1
The subject of a further experiment is Listeria monocytogenes. Description: Antibacterial activity against Listeria monocytogenes ATCC 7644 after 24 hrs by broth microdilution method. It is filed as functional. As to conditions: ATCC 7644, 24 h. In outline:
as §1

For a further experiment, the system named is Staphylococcus aureus. Description: Antibacterial activity against Staphylococcus aureus ATCC 25923 after 24 hrs by broth microdilution method. The class given is functional. As to conditions: ATCC 25923, 24 h. In outline: as §1
The subject of experiment [1] is Staphylococcus epidermidis. In words: Antibacterial activity against Staphylococcus epidermidis ATCC 12228 after 24 hrs by broth microdilution method. The class given is functional. As to conditions: ATCC 12228, 24 h. In outline:
as §1

Another experiment relates to Escherichia coli. In words: Antibacterial activity against Escherichia coli ATCC 25922 after 24 hrs by broth microdilution method. It is filed as functional. As to conditions: ATCC 25922, 24 h. In outline: as §1
The next experiment concerns Pseudomonas aeruginosa. Description: Antibacterial activity against Pseudomonas aeruginosa ATCC 27853 after 24 hrs by broth microdilution method. The class given is functional. As to conditions: ATCC 27853, 24 h. In outline:
as §1

For a further experiment, the system named is Salmonella enteritidis. In words: Antibacterial activity against Salmonella enteritidis ATCC 13076 after 24 hrs by broth microdilution method. It is filed as functional, Salmonella enterica subsp. enterica serovar Enteritidis. As to conditions: Salmonella enterica, ATCC 13076, 24 h. In outline:
as §1

The subject of another experiment is Candida albicans. In words: Antibacterial activity against Candida albicans ATCC 10231 after 48 hrs by broth microdilution method. The class given is functional. In outline:
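Yeast grown and tested in Mueller-Hinton broth, microdilution with seven 2-fold dilutions from 32 to 0.5 µg mL-1. Inoculum at 10^7 CFU mL-1, 37 °C for 48 h. Growth measured as turbidity at 600 nm. MIC is the lowest concentration cutting growth by 80% relative to the compound-free control. DMSO (5% v/v) in TBS as negative control, run in triplicate.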

As for `COc1cc([C@@H]2CC(=O)c3c(cc(O)c(C/C=C(\C)CCC=C(C)C)c3O)O2)ccc1O`, the MIC (usually the lowest concentration that inhibits growth of the organism) turned out to be 4 µg/mL (≈ 9.12 µM) against Bacillus cereus; 8 µg/mL (≈ 18.2 µM) in the experiment with Bacillus subtilis; 8 µg/mL (≈ 18.2 µM) against Enterococcus faecalis; 4 µg/mL (≈ 9.12 µM) against Listeria monocytogenes; 8 µg/mL (≈ 18.2 µM) against Staphylococcus aureus; 4 µg/mL (≈ 9.12 µM) in [1]. The MIC is greater than 32 µg/mL with Escherichia coli; greater than 32 µg/mL with Pseudomonas aeruginosa; greater than 32 µg/mL against Salmonella enteritidis; greater than 32 µg/mL with Candida albicans (ATCC 10231, 48 h).
`COc1cc([C@H]2Oc3cc(O)c(C/C=C(\C)CCC=C(C)C)c(O)c3C(=O)[C@@H]2O)ccc1O`: the MIC in the experiment with Bacillus cereus is 2 µg/mL (≈ 4.4 µM); with Bacillus subtilis, 4 µg/mL (≈ 8.8 µM); in the experiment with Enterococcus faecalis, 4 µg/mL (≈ 8.8 µM); against Listeria monocytogenes, 2 µg/mL (≈ 4.4 µM); against Staphylococcus aureus, 2 µg/mL (≈ 4.4 µM); in [1] it was 2 µg/mL (≈ 4.4 µM). Also, the MIC against Escherichia coli is greater than 32 µg/mL; in the experiment on Pseudomonas aeruginosa, greater than 32 µg/mL; with Salmonella enteritidis, greater than 32 µg/mL; against Candida albicans (ATCC 10231, 48 h) it was greater than 32 µg/mL.
`COc1cc([C@@H]2CC(=O)c3c(cc(O)c(C/C=C(\C)CCC=C(C)C)c3O)O2)cc(O)c1O`: the MIC is 4 µg/mL (≈ 8.8 µM) against Bacillus cereus; 4 µg/mL (≈ 8.8 µM) against Bacillus subtilis; 4 µg/mL (≈ 8.8 µM) in the experiment with Enterococcus faecalis; 4 µg/mL (≈ 8.8 µM) in the experiment with Listeria monocytogenes; 2 µg/mL (≈ 4.4 µM) in the experiment with Staphylococcus aureus; 4 µg/mL (≈ 8.8 µM) in experiment [1]. Also, the minimum inhibitory concentration (MIC) in the experiment on Escherichia coli was greater than 32 µg/mL; against Pseudomonas aeruginosa, greater than 32 µg/mL; in the experiment with Salmonella enteritidis, greater than 32 µg/mL; in the experiment with Candida albicans (ATCC 10231, 48 h), greater than 32 µg/mL.
On to `COc1cc([C@@H]2CC(=O)c3c(cc(O)c(C/C=C(\C)CCC=C(C)C)c3O)O2)cc(OC)c1O`, for which the MIC (in the experiment on Bacillus cereus; with Bacillus subtilis; with Enterococcus faecalis; in the experiment on Listeria monocytogenes; in the experiment with Staphylococcus aureus; in [1]) was 4 µg/mL (≈ 8.54 µM) throughout. Besides, the MIC against Escherichia coli is greater than 32 µg/mL; against Pseudomonas aeruginosa, greater than 32 µg/mL; with Salmonella enteritidis, greater than 32 µg/mL; in the experiment with Candida albicans (ATCC 10231, 48 h) it was greater than 32 µg/mL.
In the case of `CC(C)=CCC/C(C)=C/Cc1c(O)cc2c(c1O)C(=O)C[C@@H](c1ccc(O)cc1)O2` [BONANNIONE A], the MIC in the experiment on Bacillus cereus came out at 4 µg/mL (≈ 9.79 µM); against Bacillus subtilis it was 4 µg/mL (≈ 9.79 µM); against Enterococcus faecalis, 4 µg/mL (≈ 9.79 µM); in the experiment on Listeria monocytogenes, 4 µg/mL (≈ 9.79 µM); in the experiment with Staphylococcus aureus it was 8 µg/mL (≈ 19.6 µM); in [1] it was 4 µg/mL (≈ 9.79 µM). Moreover, the MIC against Escherichia coli is greater than 32 µg/mL; against Pseudomonas aeruginosa, greater than 32 µg/mL; against Salmonella enteritidis it was greater than 32 µg/mL; in the experiment on Candida albicans (ATCC 10231, 48 h) it was greater than 32 µg/mL.
As to `O=C(O)c1cn(C2CC2)c2cc(N3CCNCC3)c(F)cc2c1=O` [CIPROFLOXACIN], the MIC in the experiment on Bacillus cereus amounted to 1 µg/mL (≈ 3.02 µM); in the experiment with Bacillus subtilis, 2 µg/mL (≈ 6.04 µM); with Enterococcus faecalis it was 1 µg/mL (≈ 3.02 µM); against Listeria monocytogenes, 1 µg/mL (≈ 3.02 µM); in the experiment on Staphylococcus aureus, 0.5 µg/mL (≈ 1.51 µM); in [1], 1 µg/mL (≈ 3.02 µM). This molecule also displayed an MIC against Salmonella enteritidis of 0.015 µg/mL (≈ 0.0453 µM).
In the case of `CC(C)=CCC/C(C)=C/Cc1c(O)cc2c(c1O)C(=O)C[C@@H](c1ccc(O)c(O)c1)O2` [NYMPHAEOL A], the MIC (against Bacillus cereus; in the experiment on Bacillus subtilis; with Enterococcus faecalis; against Listeria monocytogenes; with Staphylococcus aureus; in experiment [1]) was 4 µg/mL (≈ 9.42 µM) throughout. For the same molecule, the minimal inhibitory concentration (MIC) with Escherichia coli is greater than 32 µg/mL; in the experiment with Pseudomonas aeruginosa, greater than 32 µg/mL; with Salmonella enteritidis it was greater than 32 µg/mL; against Candida albicans (ATCC 10231, 48 h), greater than 32 µg/mL.
Consider `COc1cc([C@@H]2CC(=O)c3c(cc(O)c(C/C=C(\C)C/C=C/C(C)(C)O)c3O)O2)ccc1O` [TOMENTODIPLACONE B], for which the MIC (against Bacillus cereus; with Bacillus subtilis; against Enterococcus faecalis; against Listeria monocytogenes; against Staphylococcus aureus; in experiment [1]) was greater than 32 µg/mL in each case. Further, the MIC against Escherichia coli was greater than 32 µg/mL; against Pseudomonas aeruginosa it was greater than 32 µg/mL; against Salmonella enteritidis it was greater than 32 µg/mL; against Candida albicans (ATCC 10231, 48 h), greater than 32 µg/mL.
For the molecule `C=C(C)C(O)CC/C(C)=C/Cc1c(O)cc2c(c1O)C(=O)C[C@@H](c1ccc(O)c(OC)c1)O2` (stereo partly specified) [TOMENTODIPLACONE], the MIC against Bacillus cereus was 16 µg/mL (≈ 35.2 µM); in the experiment on Listeria monocytogenes, 32 µg/mL (≈ 70.4 µM); in the experiment on Staphylococcus aureus it was 16 µg/mL (≈ 35.2 µM); in experiment [1], 32 µg/mL (≈ 70.4 µM); with Escherichia coli, greater than 32 µg/mL; against Pseudomonas aeruginosa, greater than 32 µg/mL. For the same molecule, the MIC is greater than 32 µg/mL with Salmonella enteritidis and greater than 32 µg/mL in the experiment with Candida albicans (ATCC 10231, 48 h).
NYSTATIN returned an MIC in the experiment with Candida albicans of 4 µg/mL.
